Two compounds from ChEMBL document CHEMBL1143707, “7-Arylpiperazinylalkyl and 7-tetrahydroisoquinolinylalkyl derivatives of 8-alkoxy-purine-2,6-dione and some of their purine-2,6,8-trione analogs as 5-HT(1A), 5-HT(2A), and 5-HT(7) serotonin receptor ligands” (Bioorg Med Chem, 2007) can be followed below.

Each structure is given as a SMILES string.

Common to all, as to format: functional
Experiment [1] deals with Mus musculus. As to the kind of experiment: Effect on compound induced hypothermia in Swiss Albino mouse at 5 mg/kg in presence of 0.1 mg/kg WAY 100635 after 60 mins relative to control. Put shortly:
(§1)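 Male Albino Swiss mice. WAY 100635 (0.1 mg/kg sc, in distilled water) given 15 min before the agonist (5 mg/kg sc, in saline). Rectal temperature recorded 30 and 60 min after agonist and expressed as Δt from basal; n = 8 per group; compared with vehicle + agonist group.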

Experiment [2] deals with Mus musculus. As to the kind of experiment: Effect on compound induced hypothermia in Swiss Albino mouse at 5 mg/kg, sc in presence of 0.1 mg/kg WAY 100635 after 30 mins relative to control. Put shortly: as §1
Experiment [3] relates to Mus musculus. Briefly: Decrease in body temperature in Swiss Albino mouse at 5 mg/kg, sc after 60 mins relative control. The settings on record: route subcutaneous. Put shortly: (§2)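 Male Albino Swiss mice (24-28 g); drug dissolved in saline, injected sc at 10 mL/kg. Rectal temperature recorded with a thermometer at 30 and 60 min after injection. Result expressed as change (Δt) from basal temperature taken at the start of the experiment; n = 8 per group; mean ± SEM versus vehicle.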

Experiment [4] has as its system Mus musculus. As to the kind of experiment: Decrease in body temperature in Swiss Albino mouse at 5 mg/kg, sc after 30 mins relative control. Conditions: route subcutaneous. Put shortly:
as §2

The subject of experiment [5] is Mus musculus. As to the kind of experiment: Antidepressant activity in Swiss Albino mouse assessed as immobility time during final 4 mins of 6 mins session at 10 mg/kg, ip administered 30 mins before the test in forced-swimming test. Conditions: route intraperitoneal. The method, boiled down:
(§3)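 Male Albino Swiss mice (24-28 g), ip in 1% aqueous Tween 80 suspension (10 mL/kg), 30 min pretest; single glass cylinder (25 cm high, 10 cm diameter), 6 cm water at 23–25 °C for 6 min; immobility (floating, minimal head-keeping movements) timed over final 4 min; n = 9-10/group; mean ± SEM.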

Experiment [6] relates to Mus musculus. Briefly: Antidepressant activity in Swiss Albino mouse assessed as immobility time during final 4 mins of 6 mins session at 20 mg/kg, ip administered 30 mins before the test in forced-swimming test. The settings on record: route intraperitoneal. Put shortly: as §3
Experiment [7] relates to Mus musculus. Briefly: Antidepressant activity in Swiss Albino mouse assessed as immobility time during final 4 mins of 6 mins session at 30 mg/kg, ip administered 30 mins before the test in forced-swimming test. The settings on record: route intraperitoneal.
Experiment [8] relates to Mus musculus. As to the kind of experiment: Locomotor activity in Swiss Albino mouse assessed as number of crossings in 6 mins at 10 mg/kg, ip administered 30 mins before the test. Conditions: route intraperitoneal. Put shortly:
(§4)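 Male Albino Swiss mice dosed ip 30 min before test (compound in 1% Tween 80; imipramine in distilled water); individual cages with IR beam sensors, consecutive beam breaks scored as ambulatory counts during first 6 min and over a 30-min session; n = 10/group; mean ± SEM.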

The test system of experiment [9] is Mus musculus. Briefly: Locomotor activity in Swiss Albino mouse assessed as number of crossings in 6 mins at 20 mg/kg, ip administered 30 mins before the test. The settings on record: route intraperitoneal. The method, boiled down:
as §4

In experiment [10] the test system is Mus musculus. Briefly: Locomotor activity in Swiss Albino mouse assessed as number of crossings in 6 mins at 30 mg/kg, ip administered 30 mins before the test. The settings on record: route intraperitoneal. The method, boiled down:
as §4

In experiment [11] the test system is Mus musculus. As to the kind of experiment: Locomotor activity in Swiss Albino mouse assessed as number of crossings in 30 mins at 10 mg/kg, ip administered 30 mins before the test. The settings on record: route intraperitoneal. Put shortly: as §4
The subject of experiment [12] is Mus musculus. Briefly: Locomotor activity in Swiss Albino mouse assessed as number of crossings in 30 mins at 30 mg/kg, ip administered 30 mins before the test. The settings on record: route intraperitoneal. Put shortly: as §4

Regarding `CCCN(CCC)C1CCc2cccc(O)c2C1` (configuration not stated) [8-OH-DPAT], the Activity is 0.1 °C in the experiment with Mus musculus [1], -0.1 °C in the experiment with Mus musculus [2], -0.7 °C in the experiment with Mus musculus [3] and -1 °C in the experiment on Mus musculus [4].
For the compound `CN(C)CCCN1c2ccccc2CCc2ccccc21` [IMIPRAMINE], the Activity in the experiment with Mus musculus [5] is 149.1 s; in the experiment on Mus musculus [6] it was 107.8 s; in the experiment with Mus musculus [7], 76.4 s; in the experiment with Mus musculus [8], 338; in the experiment on Mus musculus [9], 314.9; in the experiment on Mus musculus [10], 300.9. The Activity with Mus musculus [11] was 877; with Mus musculus [12] it was 602.3.
